Calls of active or inactive are those of the source. The rule behind the calls is not given here.
Key:
[1] = target: T1, Multidrug efflux pump subunit AcrB (Escherichia coli (strain K12)) (UniProt P31224); assay: Inhibition of AcrB in Escherichia coli BW25113 assessed as potentiation of chloramphenicol induced antibacterial activity by measuring chloramphenicol MIC at 8 ug/ml measured after 18 hrs by checkerboard titration method (reference value: 8 ug/ml); conditions: dose 8.0 µg/ml
T1 sequence (whole entry): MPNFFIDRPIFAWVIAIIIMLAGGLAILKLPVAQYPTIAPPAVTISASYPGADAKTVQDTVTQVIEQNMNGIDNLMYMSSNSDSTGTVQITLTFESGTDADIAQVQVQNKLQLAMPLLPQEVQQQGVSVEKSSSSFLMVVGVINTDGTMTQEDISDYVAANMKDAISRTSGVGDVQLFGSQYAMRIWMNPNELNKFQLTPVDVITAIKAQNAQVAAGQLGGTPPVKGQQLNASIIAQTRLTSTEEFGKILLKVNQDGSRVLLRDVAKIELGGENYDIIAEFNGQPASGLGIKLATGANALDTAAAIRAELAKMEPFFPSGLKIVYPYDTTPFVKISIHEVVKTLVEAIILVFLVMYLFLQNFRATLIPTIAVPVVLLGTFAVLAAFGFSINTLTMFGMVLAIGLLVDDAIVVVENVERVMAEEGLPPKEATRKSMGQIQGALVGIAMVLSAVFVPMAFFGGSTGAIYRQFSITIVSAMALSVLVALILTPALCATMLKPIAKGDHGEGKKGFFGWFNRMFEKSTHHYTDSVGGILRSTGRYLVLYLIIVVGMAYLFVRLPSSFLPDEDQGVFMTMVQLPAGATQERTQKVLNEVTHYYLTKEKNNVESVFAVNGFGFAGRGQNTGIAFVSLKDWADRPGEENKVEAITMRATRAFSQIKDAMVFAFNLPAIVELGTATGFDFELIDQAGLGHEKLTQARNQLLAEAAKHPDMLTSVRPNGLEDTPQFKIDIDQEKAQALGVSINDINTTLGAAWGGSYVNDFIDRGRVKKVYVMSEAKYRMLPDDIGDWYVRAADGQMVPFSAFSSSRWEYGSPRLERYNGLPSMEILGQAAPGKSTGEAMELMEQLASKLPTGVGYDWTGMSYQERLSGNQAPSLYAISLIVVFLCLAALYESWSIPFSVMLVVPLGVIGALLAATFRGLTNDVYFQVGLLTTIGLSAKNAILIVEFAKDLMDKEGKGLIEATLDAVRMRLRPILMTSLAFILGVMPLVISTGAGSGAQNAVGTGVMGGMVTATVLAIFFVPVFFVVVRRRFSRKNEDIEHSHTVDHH

[2] = target: T1, Multidrug efflux pump subunit AcrB (Escherichia coli (strain K12)); assay: Inhibition of AcrB in Escherichia coli BW25113 assessed as potentiation of chloramphenicol induced antibacterial activity by measuring chloramphenicol MIC at 32 ug/ml measured after 18 hrs by checkerboard titration method (reference value: 8 ug/ml); conditions: dose 32.0 µg/ml
[3] = target: T1, Multidrug efflux pump subunit AcrB (Escherichia coli (strain K12)); assay: Inhibition of AcrB in Escherichia coli BW25113 assessed as potentiation of erythromycin induced antibacterial activity by measuring erythromycin MIC at 8 ug/ml measured after 18 hrs by checkerboard titration method (reference value: 64 ug/ml); conditions: dose 8.0 µg/ml
[4] = target: T1, Multidrug efflux pump subunit AcrB (Escherichia coli (strain K12)); assay: Inhibition of AcrB in Escherichia coli BW25113 assessed as potentiation of tetraphenylphosphonium induced antibacterial activity by measuring tetraphenylphosphonium MIC at 16 ug/ml measured after 18 hrs by checkerboard titration method (reference value: 1024 ug/ml); conditions: dose 16.0 µg/ml
[5] = target: T1, Multidrug efflux pump subunit AcrB (Escherichia coli (strain K12)); assay: Inhibition of AcrB in Escherichia coli BW25113 assessed as potentiation of levofloxacin induced antibacterial activity by measuring levofloxacin MIC at 16 ug/ml measured after 18 hrs by checkerboard titration method (reference value: 0.06 ug/ml); conditions: dose 16.0 µg/ml
[6] = target: T1, Multidrug efflux pump subunit AcrB (Escherichia coli (strain K12)); assay: Inhibition of AcrB in Escherichia coli BW25113 assessed as potentiation of levofloxacin induced antibacterial activity by measuring levofloxacin MIC at 32 ug/ml measured after 18 hrs by checkerboard titration method (reference value: 0.06 ug/ml); conditions: dose 32.0 µg/ml
[7] = target: T1, Multidrug efflux pump subunit AcrB (Escherichia coli (strain K12)); assay: Inhibition of AcrB in Escherichia coli BW25113 assessed as potentiation of levofloxacin induced antibacterial activity by measuring levofloxacin MIC at 64 ug/ml measured after 18 hrs by checkerboard titration method (reference value: 0.06 ug/ml); conditions: dose 64.0 µg/ml
[8] = target: T1, Multidrug efflux pump subunit AcrB (Escherichia coli (strain K12)); assay: Inhibition of AcrB in Escherichia coli BW25113 assessed as potentiation of rifampicin induced antibacterial activity by measuring rifampicin MIC at 32 ug/ml measured after 18 hrs by checkerboard titration method (reference value: 16 ug/ml); conditions: dose 32.0 µg/ml
[9] = target: T1, Multidrug efflux pump subunit AcrB (Escherichia coli (strain K12)); assay: Inhibition of AcrB in Escherichia coli BW25113 assessed as reduction in glucose-induced nile red efflux at 500 uM preincubated for 15 mins followed by nile red addition and incubated for 3 hrs in shaker in presence of CCCP by fluorimetric analysis; conditions: time 195.0 min
Summary of the method: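 Wild-type E. coli cells with active AcrB were preloaded with Nile Red, with or without compound, before fluorescence recording began. At 100 sec, 0.2% glucose was added to re-energize the cells and trigger efflux, which was followed by fluorometry. An acrB-deleted isogenic strain served as the maximum-accumulation (no-efflux) reference. Triplicate experiments used different cell batches.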

Cell membrane = assay: Induction of outer membrane permeabilization in wild type Escherichia coli BW25113 assessed as increase in nitrocefin hydrolysis at 128 ug/ml by spectrophotometry analysis; conditions: dose 128 µg/ml
Summary of the method: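 Outer-membrane permeability: intact E. coli treated with 10 µM CCCP to block nitrocefin efflux, then exposed to compound. Nitrocefin hydrolysis by periplasmic β-lactamase followed as increasing absorbance at 490 nm over time. Polymyxin B as permeabilizer control, untreated cells as baseline. Duplicate experiments on different days.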

- MIC [1]: 4 µg/mL
- MIC [2]: 4 µg/mL
- MIC [3]: 32 µg/mL
- MIC [4]: 1020 µg/mL
- MIC [5]: 0.06 µg/mL
- MIC [6]: 0.03 µg/mL
- MIC [7]: 0.03 µg/mL
- MIC [8]: 16 µg/mL
- inhibition [9]: Active
Structure (SMILES): O=C(NCCc1ccc(O)c(O)c1)c1cc(O)c(O)c(O)c1
- Activity (Cell membrane): Non-Toxic
